Reference: ChEMBL document CHEMBL1155099, “Natural products in parallel synthesis: triazole libraries of nonactic acid” (2008)
Active and inactive are the calls of the source.

Legend:
Type in all cases: functional, organism-based
[1] = system: Saccharomyces cerevisiae; experiment: Antifungal activity against Saccharomyces cerevisiae at 1 mM by almar blue dye reduction assay
Summary of the method: (§1)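 Single-point primary screen at 1 mM using Alamar Blue dye reduction as the growth read-out.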

[2] = system: Staphylococcus aureus; experiment: Antibacterial activity against Staphylococcus aureus at 1 mM by almar blue dye reduction assay; summary of the method: as §1
[3] = system: Cryptococcus neoformans; experiment: Antifungal activity against Cryptococcus neoformans at 1 mM by almar blue dye reduction assay; summary of the method: as §1
[4] = system: Pseudomonas aeruginosa; experiment: Antibacterial activity against Pseudomonas aeruginosa at 1 mM by almar blue dye reduction assay; summary of the method: as §1
[5] = system: Bacillus subtilis; experiment: Antibacterial activity against Bacillus subtilis at 1 mM by almar blue dye reduction assay; summary of the method: as §1
[6] = system: Bacillus anthracis; experiment: Antibacterial activity against Bacillus anthracis at 1mM by almar blue dye reduction assay
[7] = system: Bacillus cereus; experiment: Antibacterial activity against Bacillus cereus at 1 mM by almar blue dye reduction assay; summary of the method: as §1
[8] = system: Candida albicans; experiment: Antifungal activity against Candida albicans at 1 mM by almar blue dye reduction assay; summary of the method: as §1
[9] = system: Escherichia coli; experiment: Antibacterial activity against Escherichia coli at 1 mM by almar blue dye reduction assay; summary of the method: as §1

Measured: Activity

Cc1cccc(NC(=O)NCC#Cc2cn([C@H](C)CC3CCC([C@@H](C)C(=O)N(C)Cc4ccccc4)O3)nn2)c1 (single isomer, unassigned)
inactive: all assays above

C[C@H](C[C@@H]1CC[C@H]([C@@H](C)C(=O)N2CCN(CC3CCCO3)CC2)O1)n1cc(C#CCN2CCC(c3ccccc3)CC2)nn1 (some centres not stated)
inactive: all assays above

CCN(CC)C(=O)[C@H](C)[C@H]1CC[C@@H](C[C@@H](C)n2cc(C#CCNCCOC)nn2)O1
inactive: all assays above

C[C@H](C[C@@H]1CC[C@H]([C@@H](C)C(=O)N2CCN(CC3CCCO3)CC2)O1)n1cc(C#CCOc2ccccc2)nn1 (some centres not stated)
inactive: all assays above

CCN(CC)C(=O)[C@H](C)[C@H]1CC[C@@H](C[C@@H](C)n2cc(C#CCN(C)C)nn2)O1
inactive: all assays above

C[C@H](CC1CCC([C@@H](C)C(=O)N2CCCC2)O1)n1cc(C#CCOC(=O)OCc2ccccc2)nn1 (single isomer, unassigned)
inactive: all assays above

CCN(CC)C(=O)[C@H](C)[C@H]1CC[C@@H](C[C@@H](C)n2cc(C#Cc3ccc(Oc4ccccc4)cc3)nn2)O1
inactive: all assays above

CC(C)CC#Cc1cn([C@H](C)C[C@@H]2CC[C@H]([C@@H](C)C(=O)N3CCCC3)O2)nn1
inactive: all assays above

C[C@H](C[C@@H]1CC[C@H]([C@@H](C)C(=O)N2CCCC2)O1)n1cc(C#CCOc2ccc(C(F)(F)F)cc2)nn1
inactive: all assays above

C[C@H](C[C@@H]1CC[C@H]([C@@H](C)C(=O)N2CCCC2)O1)n1cc(C#Cc2ccc(-c3ccccc3)cc2)nn1
inactive: all assays above

CCCNC(=O)NCC#Cc1cn([C@H](C)CC2CCC([C@@H](C)C(=O)N(C)Cc3ccccc3)O2)nn1 (single isomer, unassigned)
inactive: all assays above

CC(C)NC(=O)[C@H](C)[C@H]1CC[C@@H](C[C@@H](C)n2cc(C#Cc3ccccc3)nn2)O1
inactive: all assays above

CC(C)CC#Cc1cn([C@H](C)C[C@@H]2CC[C@H]([C@@H](C)C(=O)N3CCN(CC4CCCO4)CC3)O2)nn1 (some centres not stated)
inactive: all assays above

C[C@H](C[C@@H]1CC[C@H]([C@@H](C)C(=O)N2CCCC2)O1)n1cc(C#CCN2CCOCC2)nn1
inactive: all assays above

C[C@H](C[C@@H]1CC[C@H]([C@@H](C)C(=O)N2CCN(CC3CCCO3)CC2)O1)n1cc(C#Cc2ccc(Oc3ccccc3)cc2)nn1 (some centres not stated)
inactive: all assays above

C[C@H](C[C@@H]1CC[C@H]([C@@H](C)C(=O)N2CCCC2)O1)n1cc(C#Cc2cccc3ccccc23)nn1
inactive: all assays above

C[C@H](C[C@@H]1CC[C@H]([C@@H](C)C(=O)N2CCN(CC3CCCO3)CC2)O1)n1cc(C#CCN(C)C)nn1 (some centres not stated)
inactive: all assays above

CC(C)NC(=O)[C@H](C)[C@H]1CC[C@@H](C[C@@H](C)n2cc(C#CCOc3cccc(-c4ccccc4)c3)nn2)O1
inactive: all assays above

CC(C)NC(=O)[C@H](C)[C@H]1CC[C@@H](C[C@@H](C)n2cc(C#CCC3CCCC3)nn2)O1
inactive: all assays above

CCN(CC)C(=O)[C@H](C)[C@H]1CC[C@@H](C[C@@H](C)n2cc(C#CCOc3cccc(-c4ccccc4)c3)nn2)O1
inactive: all assays above

Cc1cccc(NC(=O)OCC#Cc2cn([C@H](C)CC3CCC([C@@H](C)C(=O)N(C)Cc4ccccc4)O3)nn2)c1 (single isomer, unassigned)
inactive: all assays above

CCOC(=O)C#Cc1cn([C@H](C)CC2CCC([C@@H](C)C(=O)N(C)Cc3ccccc3)O2)nn1 (single isomer, unassigned)
inactive: all assays above

CCN(CC)C(=O)[C@H](C)[C@H]1CC[C@@H](C[C@@H](C)n2cc(C#CCN3CCOCC3)nn2)O1
inactive: all assays above
